We go through three molecules from ChEMBL document CHEMBL1629487, “Synthesis and in vitro antimicrobial evaluation of novel fluoroquinolone derivatives” (2010).

The structures appear in SMILES notation. Values after ≈ are worked out from the molar mass of the structure shown.

The first assay deals with Aeromonas hydrophila. The assay is described as follows: Antimicrobial activity against Aeromonas hydrophila ATCC 7966 after 18 to 24 hrs by microbroth dilution method. It is filed as functional.
Settings: not given
An outline of the steps:
(§1)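 Bacteria were cultured in Mueller Hinton broth in 96-well microtiter plates, and the suspensions were added to MHB containing varying concentrations of test compound. Plates were incubated at 37 °C for 18–24 h, then read visually with a reading mirror and spectrophotometrically at 450 nm. MIC was taken as the lowest concentration giving complete suppression of visible growth.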
As for `O=C(O)c1cn(C2CC2)c2cc(N3CCNCC3)c(F)cc2c1=O` [CIPROFLOXACIN], 3 µg/mL (≈ 9.05 µM) was the least that counted as inhibitory (MIC).

Regarding `CCn1cc(C(=O)O)c(=O)c2cc(F)c(N3CCN(c4ccccc4F)CC3)c(F)c21`, the MIC (usually the lowest concentration that inhibits growth of the organism) came out at 1.5 µg/mL (≈ 3.48 µM).

In turn, `CCn1cc(C(=O)O)c(=O)c2cc(F)c(N3CCN(Cc4ccccc4)CC3)c(F)c21` displayed an MIC of 1.5 µg/mL (≈ 3.51 µM).

A further assay relates to Proteus mirabilis. The assay is described as follows: Antimicrobial activity against Proteus mirabilis ATCC 7002 after 18 to 24 hrs by microbroth dilution method.
Settings: not given
The assay is classed as functional. In short, it runs like this:
as §1
For orientation: In broth dilution the organism is exposed to a series of concentrations in liquid medium.
On to `O=C(O)c1cn(C2CC2)c2cc(N3CCNCC3)c(F)cc2c1=O` [CIPROFLOXACIN], for which the MIC stood at 6 µg/mL (≈ 18.1 µM).

Turning to `CCn1cc(C(=O)O)c(=O)c2cc(F)c(N3CCN(c4ccccc4F)CC3)c(F)c21`, the MIC is 5 µg/mL (≈ 11.6 µM).

For `CCn1cc(C(=O)O)c(=O)c2cc(F)c(N3CCN(Cc4ccccc4)CC3)c(F)c21`, the lowest concentration to inhibit growth (MIC) was 1.5 µg/mL (≈ 3.51 µM).

Another assay has as its system Streptococcus sanguinis. The assay is described as follows: Antimicrobial activity against Streptococcus sanguinis ATCC 10556 after 18 to 24 hrs by microbroth dilution method.
Settings: not given
It is filed as functional. In short, it runs like this: as §1
`O=C(O)c1cn(C2CC2)c2cc(N3CCNCC3)c(F)cc2c1=O` [CIPROFLOXACIN] had an MIC of 4 µg/mL (≈ 12.1 µM).

A further assay has as its system Staphylococcus aureus. Put plainly: Antimicrobial activity against Staphylococcus aureus ATCC 11632 after 18 to 24 hrs by microbroth dilution method.
Settings: not given
It is filed as functional. In short, it runs like this:
as §1
As to `O=C(O)c1cn(C2CC2)c2cc(N3CCNCC3)c(F)cc2c1=O` [CIPROFLOXACIN], the MIC turned out to be 1 µg/mL (≈ 3.02 µM).

The next assay has as its system Vibrio parahaemolyticus. The assay is described as follows: Antimicrobial activity against Vibrio parahaemolyticus ATCC 17802 after 18 to 24 hrs by microbroth dilution method. It is filed as functional.
Settings: not given
In short, it runs like this:
as §1
`O=C(O)c1cn(C2CC2)c2cc(N3CCNCC3)c(F)cc2c1=O` [CIPROFLOXACIN] registered an MIC of 8 µg/mL (≈ 24.1 µM).

Molecule `CCn1cc(C(=O)O)c(=O)c2cc(F)c(N3CCN(c4ccccc4F)CC3)c(F)c21` yielded a minimum inhibitory concentration (MIC) of 1.5 µg/mL (≈ 3.48 µM).

In turn, `CCn1cc(C(=O)O)c(=O)c2cc(F)c(N3CCN(Cc4ccccc4)CC3)c(F)c21` gave an MIC of 1.5 µg/mL (≈ 3.51 µM).

The next assay deals with Vibrio alginolyticus. Put plainly: Antimicrobial activity against Vibrio alginolyticus ATCC 17749 after 18 to 24 hrs by microbroth dilution method. The assay is classed as functional.
Settings: not given
An outline of the steps:
as §1
In turn, `O=C(O)c1cn(C2CC2)c2cc(N3CCNCC3)c(F)cc2c1=O` [CIPROFLOXACIN] registered an MIC of 2 µg/mL (≈ 6.04 µM).

Another assay has as its system Bacillus subtilis. Put plainly: Antimicrobial activity against Bacillus subtilis ATCC 11774 after 18 to 24 hrs by microbroth dilution method. The assay is classed as functional.
Settings: not given
An outline of the steps:
as §1
Turning to `O=C(O)c1cn(C2CC2)c2cc(N3CCNCC3)c(F)cc2c1=O` [CIPROFLOXACIN], the MIC was 1.5 µg/mL (≈ 4.53 µM).

Turning to `CCn1cc(C(=O)O)c(=O)c2cc(F)c(N3CCN(c4ccccc4F)CC3)c(F)c21`, the minimal inhibitory concentration (MIC) is 1.25 µg/mL (≈ 2.9 µM).

Another assay relates to Streptococcus salivarius. The assay is described as follows: Antimicrobial activity against Streptococcus salivarius ATCC 13419 after 18 to 24 hrs by microbroth dilution method. The assay is classed as functional.
Settings: not given
In short, it runs like this: as §1
As to `O=C(O)c1cn(C2CC2)c2cc(N3CCNCC3)c(F)cc2c1=O` [CIPROFLOXACIN], the lowest concentration to inhibit growth (MIC) was 1.5 µg/mL (≈ 4.53 µM).

Molecule `CCn1cc(C(=O)O)c(=O)c2cc(F)c(N3CCN(c4ccccc4F)CC3)c(F)c21` returned a minimum inhibitory concentration (MIC) of 1 µg/mL (≈ 2.32 µM).

Molecule `CCn1cc(C(=O)O)c(=O)c2cc(F)c(N3CCN(Cc4ccccc4)CC3)c(F)c21` showed a minimal inhibitory concentration (MIC) of 2.5 µg/mL (≈ 5.85 µM).

Another assay relates to Proteus vulgaris. The assay is described as follows: Antimicrobial activity against Proteus vulgaris ATCC 49132 after 18 to 24 hrs by microbroth dilution method. The assay is classed as functional.
Settings: not given
In short, it runs like this: as §1
In the case of `O=C(O)c1cn(C2CC2)c2cc(N3CCNCC3)c(F)cc2c1=O` [CIPROFLOXACIN], it took 3 µg/mL (≈ 9.05 µM) to inhibit growth (MIC).

With `CCn1cc(C(=O)O)c(=O)c2cc(F)c(N3CCN(c4ccccc4F)CC3)c(F)c21`, the MIC turned out to be 2.5 µg/mL (≈ 5.79 µM).

The subject of the next assay is Streptococcus mitis. Put plainly: Antimicrobial activity against Streptococcus mitis ATCC 6249 after 18 to 24 hrs by microbroth dilution method. The assay is classed as functional.
Settings: not given
An outline of the steps:
as §1
`O=C(O)c1cn(C2CC2)c2cc(N3CCNCC3)c(F)cc2c1=O` [CIPROFLOXACIN] returned an MIC of 2.5 µg/mL (≈ 7.54 µM).

As for `CCn1cc(C(=O)O)c(=O)c2cc(F)c(N3CCN(c4ccccc4F)CC3)c(F)c21`, inhibition of growth (MIC) required 1.5 µg/mL (≈ 3.48 µM).

Turning to `CCn1cc(C(=O)O)c(=O)c2cc(F)c(N3CCN(Cc4ccccc4)CC3)c(F)c21`, inhibition of growth (MIC) required 1.5 µg/mL (≈ 3.51 µM).

For the next assay, the system named is Salmonella paratyphi. The assay is described as follows: Antimicrobial activity against Salmonella paratyphi A ATCC 9150 after 18 to 24 hrs by microbroth dilution method. It is filed as functional, Salmonella enterica subsp. enterica serovar Paratyphi A. As to conditions: Salmonella enterica. An outline of the steps:
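Broth microdilution in 96-well plates; bacteria grown in Mueller Hinton broth with varying concentrations of test compound, incubated at 37 °C for 18–24 h. Plates read visually with a reading mirror and spectrophotometrically at 450 nm. MIC taken as lowest concentration giving complete suppression of visible growth.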
As to `O=C(O)c1cn(C2CC2)c2cc(N3CCNCC3)c(F)cc2c1=O` [CIPROFLOXACIN], the MIC came out at 4 µg/mL (≈ 12.1 µM).

Take `CCn1cc(C(=O)O)c(=O)c2cc(F)c(N3CCN(Cc4ccccc4)CC3)c(F)c21`: the MIC worked out at 1 µg/mL (≈ 2.34 µM).

The next assay concerns Klebsiella pneumoniae. Put plainly: Antimicrobial activity against Klebsiella pneumoniae ATCC 10031 after 18 to 24 hrs by microbroth dilution method. The assay is classed as functional.
Settings: not given
An outline of the steps:
as §1
In turn, `O=C(O)c1cn(C2CC2)c2cc(N3CCNCC3)c(F)cc2c1=O` [CIPROFLOXACIN] registered an MIC of 1.5 µg/mL (≈ 4.53 µM).

Turning to `CCn1cc(C(=O)O)c(=O)c2cc(F)c(N3CCN(c4ccccc4F)CC3)c(F)c21`, the MIC is 1.5 µg/mL (≈ 3.48 µM).

In turn, `CCn1cc(C(=O)O)c(=O)c2cc(F)c(N3CCN(Cc4ccccc4)CC3)c(F)c21` gave an MIC of 1 µg/mL (≈ 2.34 µM).

The test system of a further assay is Shigella boydii. The assay is described as follows: Antimicrobial activity against Shigella boydii ATCC 9207 after 18 to 24 hrs by microbroth dilution method.
Settings: not given
The assay is classed as functional. In short, it runs like this:
as §1
`O=C(O)c1cn(C2CC2)c2cc(N3CCNCC3)c(F)cc2c1=O` [CIPROFLOXACIN] showed an MIC of 2.5 µg/mL (≈ 7.54 µM).

The molecule `CCn1cc(C(=O)O)c(=O)c2cc(F)c(N3CCN(c4ccccc4F)CC3)c(F)c21` came in with an MIC of 2 µg/mL (≈ 4.64 µM).

Take `CCn1cc(C(=O)O)c(=O)c2cc(F)c(N3CCN(Cc4ccccc4)CC3)c(F)c21`: the MIC was 1.5 µg/mL (≈ 3.51 µM).
